Experimental data reported in the array DNA melting data of Ke et al. (doi:10.1101/2024.01.08.574731).

Key:
[1] = folding enthalpy; higher = less favourable; fluorescence melt of hairpins on a sequencing array, two-state fit; conditions: sodium 0.088 M
Summary of the method: (§1)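 Hairpins were imaged by Cy3 fluorescence on a sequenced MiSeq flow cell with annealed Cy3 and quencher oligos, in 50 mM Na-HEPES pH 8.0, 25 mM NaCl, in 2.5 °C steps up to 60 °C. Bootstrapped two-state fits of normalised signals gave melting temperature and folding enthalpy. Four replicates were combined by inverse variance, and fitted temperatures were raised by 9.35 °C to match UV melts.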

[2] = melting temperature; fluorescence melt of hairpins on a sequencing array, two-state fit, raised by 9.35 °C to match UV melts; conditions: sodium 0.088 M
Summary of the method: as §1

Sequence	folding enthalpy [1] [kcal/mol]	Tm [2] [°C]
GTCGCGCGAAAGCGGAC (((.(((....))))))	-15.4	56.5
GTCGCGGGAAACCACGAC ((((.((....)).))))	-43.8	53.4
GTCGCGTCGAAAGACGAC (((..(((....))))))	-8.6	35.5
GTCGCTACGAAAGTAGAC (((..(((....))))))	-14.6	33.3
GTCGGACCGAAAGGTGAC (((..(((....))))))	-18	41.3
GTCGGACGAAAGTCAGAC (((.(((....))).)))	-39.9	59.3
GTCGGAGGAAACTCTGGC (.(.(((....))).).)	-28.2	37.2
GTCGGCCGAAAGGCGGAC (((.(((....))).)))	-27.5	67.8
GTCGGCGAAAGCCTTGAC ((((((....)))..)))	-13	40.5
GTCGGCGGAAACGTCGAC ((((.((....)).))))	-51.5	62
GTCGGGCGAAAGCCAGAC (((.(((....))).)))	-30	65.2
GTCGGGGGAAACCTCGAC ((((.((....)).))))	-44.2	55.5
GTCGGTACGAAAGTAGAC (((..(((....))))))	-10.7	31.9
GTCGGTGGAAACACTGAC (((.(((....))).)))	-40.6	54.4
GTCGTACGAAAGTATGAC (((.(((....))).)))	-41.9	54.3
GTCGTAGGAAACCACGAC (((((.(....).)))))	-31.8	49.1
GTCGTAGGAAACTATGAC (((.(((....))).)))	-35.4	45.2
GTCGTAGGAAACTGCGAC ((((.((....)).))))	-55.2	53.5
GTCGTAGGAAACTGTGAC (((..((....))..)))	-16.6	30.8
GTCGTCCCGAAAGGGGAC (((..(((....))))))	-11.7	45.1
GTCGTCCGAAAGGAGAC (((.(((....))))))	-20.6	49.3
GTCGTCGAAAGACAGAC ((((((....))).)))	-26.7	51.6
GTCGTCGAAAGACAGGAC ((((((....)))..)))	-18.3	41

Sequence	folding enthalpy [1] [kcal/mol]	Tm [2] [°C]
GTCGTCGAAAGACTGAC ((((((....))).)))	-19.4	47.5
GTCGTCGAAAGACTTGAC ((((((....)))..)))	-17	38.4
GTCGTCGGAAACGACGGC (.(((((....))))).)	-25.2	65.5
GTCGTCTCGAAAGAGGAC (((..(((....))))))	-21.6	39
GTCGTGAAAACGAC (((((....)))))	-30.5	60.8
GTCGTGCCGAAAGGCGAC (((..(((....))))))	-13.9	44.6
GTCGTGCGAAAGCAAGAC (((.(((....))).)))	-34.7	59.7
GTCGTGCGAAAGCAGAC (((.(((....))))))	-21.2	56.5
GTCGTGGGAAACCACAAC ((.((((....)))).))	-15.7	40.3
GTCGTGGGAAACCATGAC (((.(((....))).)))	-45.9	52.5
GTCGTTACGAAAGTAGAC (((..(((....))))))	-29.1	44.8
GTCGTTGCGAAAGCAGAC (((..(((....))))))	-21.1	49.2
GTCTAAGGAAACTTAGGC (.(((((....))))).)	-25.5	38.1
GTCTACACGAAAGTGGAC (((..(((....))))))	-14.1	37.2
GTCTACGAAAGTAAAGAC ((((((....)))..)))	-23.8	37.3
GTCTACGAAAGTAGAGAC ((((((....)))..)))	-12.8	40.1
GTCTACGAAAGTAGCGAC ((((((....)))..)))	-17.6	47
GTCTACGAAAGTATGAC ((((((....))).)))	-23.8	42.3
GTCTACGGAAACATAGAC (((((.(....).)))))	-27.1	31
GTCTACGGAAACGTGGAC (((.(((....))).)))	-39.8	53.1
GTCTAGCCGAAAGGCGAC (((..(((....))))))	-10.8	43.1
GTCTAGGGAAACTTAGAC (((((.(....).)))))	-36.3	37.4
GTCTATCGAAAGATTGAC (((.(((....))).)))	-35.1	46.3

Sequence	folding enthalpy [1] [kcal/mol]	Tm [2] [°C]
GTCTATGGAAACATGGAC (((.(((....))).)))	-31.1	45.6
GTCTCACGAAAGTGTGAC (((.(((....))).)))	-43.4	53.8
GTCTCAGGAAACTGAGAC (((((((....)))))))	-46.1	59.5
GTCTCAGGAAACTGGGAC (((.(((....))).)))	-35.6	49.8
GTCTCCCGAAAGGGTGAC (((.(((....))).)))	-31.1	56.5
GTCTCCGAAAGGAACGAC ((((((....)))..)))	-23.5	36.3
GTCTCCGAAAGGAAGAC ((((((....))).)))	-27.2	52.1
GTCTCCGAAAGGACAGAC ((((((....)))..)))	-17.3	37.2
GTCTCCGAAAGGACCGAC ((((((....)))..)))	-16.9	28.2
GTCTCCGAAAGGAGAGAC ((((((....)))..)))	-11.4	48
GTCTCCGAAAGGATCGAC ((((((....)))..)))	-14.7	31.4
GTCTCCGAAAGGATGGAC ((((((....)))..)))	-17.6	35.2
GTCTCCGGAAACGGAAAC ((.((((....)))).))	-16.2	36.3
GTCTCGCCGAAAGGCGAC (((..(((....))))))	-6.03	39.5
GTCTCGGGAAACCGAGGC (.(((((....))))).)	-29	57.6
GTCTCGGGAAACTGAGAC (((((.(....).)))))	-42.9	51.5
GTCTCTGGAAACAGAGAC (((((((....)))))))	-42.5	62.8
GTCTGAACGAAAGTTGAC (((..(((....))))))	-16.4	31.7
GTCTGAGGAAACTTAGAC ((((.((....)).))))	-30.7	39.9
GTCTGCGAAAGCACGAC ((((((....))).)))	-21.5	50.2
GTCTGCGAAAGCAGCGAC ((((((....)))..)))	-12.5	60.6
GTCTGCGAAAGCATTGAC ((((((....)))..)))	-14	40.2
GTCTGCGGAAACGCAAAC ((.((((....)))).))	-15.2	38

Sequence	folding enthalpy [1] [kcal/mol]	Tm [2] [°C]
GTCTGCGGAAACGTAGGC (.((.((....)).)).)	-26.7	42.4
GTCTGGACGAAAGTCGAC (((..(((....))))))	-17.6	38.4
GTCTGGCGAAAGCCGGAC (((.(((....))).)))	-25.6	69
GTCTGGGGAAACCCAAAC ((.((((....)))).))	-14.3	31.8
GTCTGTCCGAAAGGAGAC (((..(((....))))))	-15.1	31.3
GTCTTCCGAAAGGATGAC (((.(((....))).)))	-42.4	53.1
GTCTTCGAAAGAAAGAC ((((((....))).)))	-21.8	42.6
GTCTTCGAAAGAACAGAC ((((((....)))..)))	-16.6	28.3
GTCTTCGAAAGAAGAC ((((((....))))))	-30.3	62.4
GTCTTGGGAAACCAGGAC (((.(((....))).)))	-30.3	47.2
GTCTTGGGAAACTAAGGC (.(((.(....).))).)	-19.4	29
GTCTTTCCGAAAGGAGAC (((..(((....))))))	-10.6	29.2
GTCTTTGCGAAAGCAGAC (((..(((....))))))	-16.3	34.6
GTCTTTGGAAACAAAGGC (.(((((....))))).)	-29.3	46.6
GTGAAAGAAATTTCAC ((((((....))))))	-29.4	44.3
GTGAAAGGAAACTTTTAC ((.((((....)))).))	-22.9	31.3
GTGAACGAAAGTTACAC ((((((....))).)))	-17.7	38.8
GTGAACGAAAGTTATCAC ((((((....)))..)))	-13.2	31
GTGAACGAAAGTTCTCAC ((((((....)))..)))	-14.3	35
GTGAACGAAAGTTGCCAC ((((((....)))..)))	-9.75	25.9
GTGAACGCGAAAGCGCAC (((..(((....))))))	-14.8	42.3
GTGAACGGAAACGTTCGC (.(((((....))))).)	-28.9	56.9
